From ChEMBL document CHEMBL3244427, “Nonsteroidal antiinflammatory agents. 2. Derivatives/analogues of dibenz[b,e]oxepin-3-acetic acid” (J Med Chem, 1978)

Key:
Rattus norvegicus = experiment: Antiinflammatory activity in po dosed Donryu rat assessed as inhibition of carrageenan-induced paw edema; type: functional; conditions: read-out: ID50 (the source's name)
Summary of the method: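 Male Donryu rats weighing 130–160 g. Carrageenan was used to induce paw edema. ID50 was read from a regression line fitted by least squares, with 95% fiducial limits calculated by Filler's equation.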

[1] = Ulcerogenicity in po dosed Donryu rat assessed as gastric lesion; type: toxicity, organism-based, Stomach; conditions: in vivo, read-out: UD50 (the source's name)
Summary of the method: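 Male Donryu rats weighing 130–160 g. Gastric lesions were induced and then examined.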

[2] = Toxicity in po dosed Donryu rat assessed as mortality; type: organism-based; conditions: in vivo
Summary of the method: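 Acute toxicity was tested in male Donryu rats weighing 130–160 g, with mortality as the end point.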

[3] = Therapeutic index, ratio of UD50 for ulcerogenicity in po dosed Donryu rat assessed as gastric lesion to ID50 for antiinflammatory activity in po dosed Donryu rat assessed as inhibition of carrageenan-induced paw edema; type: organism-based, Stomach; conditions: in vivo, read-out: TI
[4] = Therapeutic index, ratio of LD50 for po dosed Donryu rat assessed as mortality to ID50 for antiinflammatory activity in po dosed Donryu rat assessed as inhibition of carrageenan-induced paw edema; type: organism-based; conditions: in vivo, read-out: TI

SMILES	ED50 (Rattus norvegicus) [µmol/kg]	also measured
O=C(O)Cc1ccc2c(c1)C(=O)c1sccc1CO2	75.1	
O=C(O)Cc1ccc2c(c1)SCc1sccc1C2=O	40	
CC(CO)c1ccc2c(c1)C(=O)c1ccccc1CO2 (stereo unspecified)	28.3	
CC(CO)c1ccc2c(c1)OCc1ccccc1C2=O (stereo unspecified)	6	
O=C(O)c1ccc2c(c1)C(=O)c1ccccc1CO2	> 70.8	
O=C(O)c1ccc2c(c1)OCc1ccccc1C2=O	> 70.8	
O=C1c2ccccc2COc2ccc(-c3nnn[nH]3)cc21	> 64.7	
O=C1c2ccccc2COc2cc(-c3nnn[nH]3)ccc21	> 64.7	
O=C1c2ccccc2COc2ccc(Cc3nnn[nH]3)cc21	> 61.6	
O=C1c2ccccc2COc2cc(Cc3nnn[nH]3)ccc21	> 61.6	
CC(=O)/C=C/c1ccc2c(c1)C(=O)c1ccccc1CO2	> 162	
CC(=O)/C=C/c1ccc2c(c1)OCc1ccccc1C2=O	> 162	
COc1ccc(C(=O)/C=C/c2ccc3c(c2)C(=O)c2ccccc2CO3)cc1	> 122	
CC(=O)CCc1ccc2c(c1)OCc1ccccc1C2=O	96.7	
CCN(CC)CCOC(=O)Cc1ccc2c(c1)C(=O)c1ccccc1CO2	133	
O=C(Cc1ccc2c(c1)OCc1ccccc1C2=O)Oc1ccc(C(=O)O)cc1	91.6	
CC1(C)OCC(COC(=O)Cc2ccc3c(c2)OCc2ccccc2C3=O)O1 (stereo unspecified)	100	TD50 [1]: 559 µmol/kg; LD50 [2]: 241 µmol/kg; selectivity ratio [3]: 5.6; selectivity ratio [4]: 2.4

SMILES	ED50 (Rattus norvegicus) [µmol/kg]	also measured
O=C(Cc1ccc2c(c1)OCc1ccccc1C2=O)OCC(O)CO (stereo unspecified)	31	TD50 [1]: 252 µmol/kg; LD50 [2]: 278 µmol/kg; selectivity ratio [3]: 8.1; selectivity ratio [4]: 9
NC(=O)Cc1ccc2c(c1)C(=O)c1ccccc1CO2	> 67.4	
CCOC(=O)CNC(=O)Cc1ccc2c(c1)OCc1ccccc1C2=O	> 50.9	
O=C(O)Cc1ccc2c(c1)COc1ccccc1C2=O	131	
CC(C(=O)O)c1ccc2c(c1)OCc1ccccc1C2=O (stereo unspecified)	2.7	
O=C(O)Cc1ccc2c(c1)C(O)c1ccccc1CO2 (stereo unspecified)	> 66.6	
O=C(O)Cc1ccc2c(c1)Cc1ccccc1CO2	99.1	
O=C(O)Cc1ccc2c(c1)Cc1ccc(Cl)cc1CO2	> 62.3	
O=C(O)Cc1ccc2c(c1)OCc1ccccc1C2O (stereo unspecified)	> 66.6	
O=C(O)Cc1ccc2c(c1)OCc1ccccc1C2	35	
CC(C(=O)O)c1ccc2c(c1)OCc1ccccc1C2 (stereo unspecified)	12.7	
O=C(O)Cc1ccc2c(c1)OCc1ccsc1C2=O	61.3	
CC(C(=O)O)c1ccc2c(c1)OCc1ccsc1C2=O (stereo unspecified)	43.7	
O=C(O)Cc1ccc2c(c1)SCc1ccsc1C2=O	> 62	
O=C(O)Cc1ccc2c(c1)C(=O)c1sccc1CS2	> 62	
O=C(O)Cc1ccc2c(c1)C(=O)c1ccccc1CO2 [ISOXEPAC]	50	
O=C(O)Cc1ccc2c(c1)OCc1ccccc1C2=O [OXEPINAC]	12.9	TD50 [1]: 279 µmol/kg; LD50 [2]: 383 µmol/kg; selectivity ratio [3]: 21.6; selectivity ratio [4]: 29.7
